Reference: ChEMBL document CHEMBL4229382, “Phenylthiazoles with tert-Butyl side chain: Metabolically stable with anti-biofilm activity” (Eur J Med Chem, 2018)
Converted amounts (≈) assume the structure as drawn.

Tests used:
[1] = tested on: Staphylococcus aureus; assay: Antibacterial activity against methicillin-resistant Staphylococcus aureus 2658 RCMB after 18 hrs by broth microdilution assay; assay type: functional
Summary of the method: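 Broth microdilution: inoculum from 0.5 McFarland suspension diluted to about 5 × 10^5 CFU/mL. Media were cation-adjusted Mueller-Hinton broth for staphylococci, brain heart infusion for E. faecium, and tryptone soya broth for E. faecalis, S. pneumoniae and L. monocytogenes.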

[2] = tested on: Staphylococcus aureus; assay: Antibacterial activity against methicillin-resistant Staphylococcus aureus NRS123 USA400 assessed as change in MIC after 14 serial passages by broth microdilution assay

Row | Structure (SMILES) | MIC [1] | Ratio [2]
1 | Cc1nc(-c2ccc(C(C)(C)C)cc2)sc1-c1ccnc(NC(=N)N)n1 | 1.56 µg/mL (≈ 4.26 µM) | 
2 | CNC(=N)Nc1nccc(-c2sc(-c3ccc(C(C)(C)C)cc3)nc2C)n1 | 1.56 µg/mL (≈ 4.1 µM) | 
3 | CCNc1nccc(-c2sc(-c3ccc(C(C)(C)C)cc3)nc2C)n1 | > 50 µg/mL | 
4 | CO[C@H]1/C=C/O[C@@]2(C)Oc3c(C)c(O)c4c(O)c(c(/C=N/N5CCN(C)CC5)c(O)c4c3C2=O)NC(=O)/C(C)=C\C=C\[C@H](C)[C@H](O)[C@@H](C)[C@@H](O)[C@@H](C)[C@H](OC(C)=O)[C@@H]1C [RIFAMPIN] |  | >500000
5 | Cc1nc(-c2ccc(C(C)(C)C)cc2)sc1-c1ccnc(N2CCCC2)n1 | > 50 µg/mL | 
6 | Cc1nc(-c2ccc(C(C)(C)C)cc2)sc1-c1ccnc(N)n1 | 6.25 µg/mL (≈ 19.3 µM) | 
7 | Cc1nc(-c2ccc(C(C)(C)C)cc2)sc1-c1ccnc(N=C(N(C)C)N(C)C)n1 | > 50 µg/mL | 
8 | Cc1nc(-c2ccc(C(C)(C)C)cc2)sc1-c1ccnc(N2CCOCC2)n1 | 25 µg/mL (≈ 63.4 µM) | 
9 | Cc1nc(-c2ccc(C(C)(C)C)cc2)sc1-c1ccnc(NC(=N)N2CCCC2)n1 | 50 µg/mL (≈ 119 µM) | 
10 | Cc1nc(-c2ccc(C(C)(C)C)cc2)sc1-c1ccnc(NN)n1 | 1.56 µg/mL (≈ 4.6 µM) | 
11 | Cc1nc(-c2ccc(C(C)(C)C)cc2)sc1-c1ccnc(N2CC(O)C2)n1 | 6.25 µg/mL (≈ 16.4 µM) | 
